From ChEMBL document CHEMBL4033652, “Design, synthesis, and pharmacological evaluation of 4-azolyl-benzamide derivatives as novel GPR52 agonists” (Bioorg Med Chem, 2017)

Legend:
[1] = biological target: T1, G-protein coupled receptor 52 (Homo sapiens, UniProt Q9Y2T5); assay: Agonist activity at human GPR52 expressed in CHO cells assessed as increase in cAMP level after 30 mins by AlphaScreen assay; assay type: functional, cell-based
How it was run: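 CHO cells stably expressing human GPR52 (10,000/well) exposed to compound at various concentrations, 30 min, 37°C, in HBSS with 5 mM HEPES pH 7.6, 0.5% BSA, 100 µM IBMX and 100 µM Ro20-1724. AlphaScreen acceptor/donor beads added overnight at room temperature. Response expressed relative to a reference benzofuran agonist (100%). EC50 from mean curves, n = 2–4, 95% CI.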

[2] = biological target: T1, G-protein coupled receptor 52; assay: Agonist activity at human GPR52 expressed in CHO cells assessed as increase in cAMP level after 30 mins by AlphaScreen assay relative to (N-(2-hydroxyethyl)-3-(2-(3-(trifluoromethyl)benzyl)-1-benzofuran-4-yl)benzamide); assay type: functional, cell-based
How it was run: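 CHO cells stably expressing human GPR52, 10,000 cells per well, exposed to compound 30 min at 37°C in HBSS with 5 mM HEPES pH 7.6, 0.5% BSA, 100 µM IBMX and 100 µM Ro20-1724. cAMP measured by AlphaScreen with acceptor and biotinylated donor beads after overnight room-temperature incubation. Emax set relative to the reference benzofuran benzamide (100%). EC50 taken from mean curves, n = 2–4, with 95% CI.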

[3] = Oral bioavailability in Sprague-Dawley rat at 1 mg/kg administered as cassette dose by LC-MS/MS analysis; assay type: ADME, organism-based; conditions: in vivo
How it was run: (§1)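 Cassette dosing in non-fasted male SD rats (n = 3): i.v. 0.1 mg/kg or p.o. 1 mg/kg. Plasma prepared from blood, deproteinized, centrifuged, supernatant measured by LC/MS/MS. AUC taken over 0–8 h.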

[4] = AUC (0 to 8 hrs) in Sprague-Dawley rat at 1 mg/kg, po administered as cassette dose by LC-MS/MS analysis; assay type: ADME, organism-based; parameters: time < 8 hr, dose 1 mg/kg, route oral; conditions: in vivo; how it was run: as §1
[5] = Total clearance in Sprague-Dawley rat at 0.1 mg/kg, iv or 1 mg/kg, po administered as cassette dose by LC/MS/MS analysis; assay type: ADME, organism-based; conditions: in vivo; how it was run: as §1

T1 sequence (Q9Y2T5 whole entry): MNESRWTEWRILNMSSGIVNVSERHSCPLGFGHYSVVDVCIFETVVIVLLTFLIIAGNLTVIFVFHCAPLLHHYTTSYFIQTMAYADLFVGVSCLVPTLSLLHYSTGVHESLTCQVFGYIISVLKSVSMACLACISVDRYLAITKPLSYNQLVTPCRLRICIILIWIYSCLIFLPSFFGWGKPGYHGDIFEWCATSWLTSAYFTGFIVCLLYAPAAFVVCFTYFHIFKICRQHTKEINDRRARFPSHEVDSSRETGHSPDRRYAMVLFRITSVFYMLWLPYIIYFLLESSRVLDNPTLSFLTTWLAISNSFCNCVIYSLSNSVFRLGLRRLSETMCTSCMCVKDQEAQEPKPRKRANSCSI

Row | Structure (SMILES) | EC50 [1] [nM] | Emax [2] [%] | bioavailability [3] [%] | AUC(0-t) at 8 h [4] [ng·h/mL] | clearance [5] [mL/min/kg]
1 | Cc1nc(Cc2cccc(C(F)(F)F)c2)sc1-c1ccc(C(N)=O)c(C(F)(F)F)c1 | 110 | 92 |  |  | 
2 | Cc1cc(-c2sc(Cc3ccc(Cl)cc3)nc2C)ccc1C(N)=O | 210 | 60 |  |  | 
3 | Cc1cc(-c2sc(Cc3ccccc3Cl)nc2C)ccc1C(N)=O | 3900 | 51 |  |  | 
4 | Cc1nc(Cc2cccc(C(F)(F)F)c2)sc1-c1ccc(C(N)=O)c(C(C)C)c1 | 370 | 63 |  |  | 
5 | Cc1cc(-c2sc(Cc3cc(F)cc(C(F)(F)F)c3)nc2C)ccc1C(N)=O | 11 | 93 | 14 | 60.5 | 39.5
6 | COc1cccc(Cc2nc(C)c(-c3ccc(C(N)=O)c(C)c3)s2)c1 | 160 | 85 |  |  | 
7 | Cc1cc(-n2cc(Cc3cc(F)cc(C(F)(F)F)c3)nc2C)ccc1C(N)=O | 59 | 107 | 28.4 | 268 | 18.8
8 | Cc1nc(Cc2cccc(C(F)(F)F)c2)sc1-c1ccc(C(N)=O)cc1 | 220 | 93 |  |  | 
9 | Cc1cc(-c2cc(Cc3cc(F)cc(C(F)(F)F)c3)nn2C)ccc1C(N)=O | 23 | 123 | 30.5 | 155 | 32.9
10 | Cc1cc(-c2sc(Cc3cccc(F)c3)nc2C)ccc1C(N)=O | 260 | 75 |  |  | 
